System: HeLa
Assay: Cytotoxicity towards HeLa cells was determined
Type: functional, cell-based
Settings: Homo sapiens

`COc1cccc2[nH]c3c(c12)CC(NC(=O)Nc1c(C(C)C)cccc1C(C)C)(C(=O)NCC1(c2ccccn2)CCCCC1)CC3` (single isomer, unassigned; (+)) was tested, and the IC50 was over 50000 nM.

Molecular target: T1, Neuromedin-B receptor (Homo sapiens, UniProt P28336)
Assay: Agonistic activity was determined against human Neuromedin B receptor transfected in HEK293 cells as accumulation levels of inositol phosphate
Type: functional, cell-based
Settings: not given
How it was run: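 hNMBR-transfected HEK293 cells (2.5 · 10⁴) labelled overnight at 37 °C in high-glucose DMEM with 25 mM Hepes, 10% dialyzed FBS and myo-[³H]inositol. Compounds added in inositol-free DMEM with 0.3% BSA and 10 mM LiCl, 60 min, 37 °C. Lysis in 20 mM formic acid, 2 h, 4 °C. Inositol phosphates captured on SPA beads and counted next day.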

T1 sequence (P28336 whole entry): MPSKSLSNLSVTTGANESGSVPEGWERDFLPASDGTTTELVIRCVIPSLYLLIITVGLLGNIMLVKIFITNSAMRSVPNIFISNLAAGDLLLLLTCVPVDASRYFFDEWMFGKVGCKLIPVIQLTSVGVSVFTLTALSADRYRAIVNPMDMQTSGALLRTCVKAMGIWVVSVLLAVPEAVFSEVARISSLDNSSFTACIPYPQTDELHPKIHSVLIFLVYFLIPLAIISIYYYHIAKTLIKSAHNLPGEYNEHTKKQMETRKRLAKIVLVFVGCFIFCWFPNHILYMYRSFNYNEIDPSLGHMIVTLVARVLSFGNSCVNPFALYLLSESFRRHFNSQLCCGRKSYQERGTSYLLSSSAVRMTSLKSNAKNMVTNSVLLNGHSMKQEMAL

Compared with `CC(C)c1cccc(C(C)C)c1NC(=O)NC1(C(=O)NCC2(c3ccccn3)CCCCC2)CCc2[nH]c3ccccc3c2C1` (stereo not given), `COc1cccc2[nH]c3c(c12)CC(NC(=O)Nc1c(C(C)C)cccc1C(C)C)(C(=O)NCC1(c2ccccn2)CCCCC1)CC3` (single isomer, unassigned; (+)) is 34-fold lower in EC50: 603 nM for the first, 17.7 nM for the second. The second is the more potent here.

Molecule `COc1cccc2[nH]c3c(c12)CC(NC(=O)Nc1c(C(C)C)cccc1C(C)C)(C(=O)NCC1(c2ccccn2)CCCCC1)CC3` (single isomer, unassigned; (-)) has an EC50 of 1970 nM.
In the case of `COc1cccc2[nH]c3c(c12)CC(NC(=O)Nc1c(C(C)C)cccc1C(C)C)(C(=O)NCC1(c2ccccn2)CCCCC1)CC3` (stereo in doubt; 20), the EC50 is reported as 132 nM.

Molecular target: T1, Neuromedin-B receptor
Assay: Affinity of [125I][D-Tyr0]-NMB to human Neuromedin B receptor expressed in HEK293 cells
Type: cell-based
Settings: not given
How it was run: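 Whole-cell competition binding on HEK293 cells stably transfected with hNMBR, 1 · 10⁶ cells per well in DMEM. Incubation 1 h at room temperature with 150 pM ¹²⁵I-[D-Tyr0]NMB (2200 Ci/mmol). Bound and free ligand separated by filtration; bound counts read by scintillation counting.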

First: Cc1cccc2[nH]c3c(c12)CC(NC(=O)Nc1c(C(C)C)cccc1C(C)C)(C(=O)NCC1(c2ccccn2)CCCCC1)CC3 (stereo not given)
Second: COc1cccc2[nH]c3c(c12)CC(NC(=O)Nc1c(C(C)C)cccc1C(C)C)(C(=O)NCC1(c2ccccn2)CCCCC1)CC3 (single isomer, unassigned; (+))
The IC50 of the first is 23-fold higher: 660 nM for the first, 29 nM for the second. The second is the more potent here.

`CCNC(=O)NC1(C(=O)NCC2(c3ccccn3)CCCCC2)CCc2[nH]c3ccccc3c2C1` (stereo not given) and `NC(=O)NC1(C(=O)NCC2(c3ccccn3)CCCCC2)CCc2[nH]c3ccccc3c2C1` (stereo not given) cannot be ordered by IC50: over 10000 nM for the first, over 10000 nM for the second.

Going from `CC(C)c1cccc(C(C)C)c1NC(=O)NC1(C(=O)NCC2(c3ccccn3)CCCCC2)CCc2[nH]c3cc(Br)ccc3c2C1` (stereo not given) to `CC(C)c1cccc(C(C)C)c1NC(=O)NC1(C(=O)NCC2(c3ccccn3)CCCCC2)CCc2[nH]c3ccccc3c2C1` (stereo not given), the IC50 falls from 2140 nM to 320 nM (6.7-fold).

First: CC(C)c1cccc(C(C)C)c1NC(=O)NC1(C(=O)NCC2(c3ccc(Cl)cc3)CC2)CCc2[nH]c3ccccc3c2C1 (stereo not given)
Second: CC(C)c1cccc(C(C)C)c1NC(=O)NC1(C(=O)NCC2(c3ccccn3)CC2)CCc2[nH]c3ccccc3c2C1 (stereo not given)
The IC50 of the first is higher: over 10000 nM for the first, 3350 nM for the second.

Going from `CC(C)c1cccc(C(C)C)c1NC(=O)NC1(C(=O)NCC2(c3ccccn3)CCCCC2)CCc2[nH]c3cccc(C(F)(F)F)c3c2C1` (stereo not given) to `CC(C)c1cccc(C(C)C)c1NC(=O)NC1(C(=O)NCC2(c3ccccn3)CCCCC2)CCc2[nH]c3cccc(OC(F)(F)F)c3c2C1` (stereo not given), the IC50 falls from 3660 nM to 1890 nM (1.9-fold).

`Cc1cc([N+](=O)[O-])ccc1NC(=O)NC1(C(=O)NCC2(c3ccccn3)CCCCC2)CCc2[nH]c3ccccc3c2C1` (stereo not given) and `O=C(Nc1ccc([N+](=O)[O-])cc1)NC1(C(=O)NCC2(c3ccccn3)CCCCC2)CCc2[nH]c3ccccc3c2C1` (stereo not given) are within 1.5-fold of each other in IC50: 620 nM for the first, 800 nM for the second.

First: CC(C)(CNC(=O)C1(NC(=O)Nc2ccc([N+](=O)[O-])cc2)CCc2[nH]c3ccccc3c2C1)c1ccccn1 (stereo not given)
Second: O=C(Nc1ccc([N+](=O)[O-])cc1)NC1(C(=O)NCCc2ccccn2)CCc2[nH]c3ccccc3c2C1 (stereo not given)
The IC50 of the first is lower: 10000 nM for the first, over 10000 nM for the second.

`CC(C)c1cccc(C(C)C)c1NC(=O)NC1(C(=O)NCC2(c3ccccn3)CCCCC2)CCc2[nH]c3cccc([N+](=O)[O-])c3c2C1` (stereo not given) and `CC(C)c1cccc(C(C)C)c1NC(=O)NC1(C(=O)NCC2(c3ccccn3)CCCCC2)CCc2[nH]c3cccc(C(=O)O)c3c2C1` (stereo not given) cannot be ordered by IC50: over 10000 nM for the first, over 10000 nM for the second.

First: O=C(Nc1ccc(C(F)(F)F)cc1)NC1(C(=O)NCC2(c3ccccn3)CCCCC2)CCc2[nH]c3ccccc3c2C1 (stereo not given)
Second: O=C(Nc1ccc(OC(F)(F)F)cc1)NC1(C(=O)NCC2(c3ccccn3)CCCCC2)CCc2[nH]c3ccccc3c2C1 (stereo not given)
The IC50 of the first is 2.7-fold lower: 1110 nM for the first, 3040 nM for the second.

`CCOC(=O)c1cc(NC(=O)NC2(C(=O)NCC3(c4ccccn4)CCCCC3)CCc3[nH]c4ccccc4c3C2)cc(C(=O)OCC)c1` (stereo not given) and `CC(=O)c1cccc(NC(=O)NC2(C(=O)NCC3(c4ccccn4)CCCCC3)CCc3[nH]c4ccccc4c3C2)c1` (stereo not given) are within 1.5-fold of each other in IC50: 1850 nM for the first, 2270 nM for the second.

`O=C(NC1CCCCC1)NC1(C(=O)NCC2(c3ccccn3)CCCCC2)CCc2[nH]c3ccccc3c2C1` (stereo not given) and `Cc1cccc(C)c1NC(=O)NC1(C(=O)NCC2(c3ccccn3)CCCCC2)CCc2[nH]c3ccccc3c2C1` (stereo not given) are within 1.5-fold of each other in IC50: 3920 nM for the first, 5490 nM for the second.

Compared with `O=C(Nc1ccc([N+](=O)[O-])cc1)NC1(C(=O)NCC2(c3ccccn3)CCS(=O)(=O)CC2)CCc2[nH]c3ccccc3c2C1` (stereo not given), `COc1ccccc1NC(=O)NC1(C(=O)NCC2(c3ccccn3)CCCCC2)CCc2[nH]c3ccccc3c2C1` (stereo not given) is lower in IC50: over 10000 nM for the first, 8720 nM for the second.

`CC(C)c1cccc(C(C)C)c1NC(=O)NC1(C(=O)NCC2(c3ccccn3)CCCCC2)CCc2[nH]c3cc(F)ccc3c2C1F` (stereo not given) and `Cc1ccc2[nH]c3c(c2c1)C(C)C(NC(=O)Nc1c(C(C)C)cccc1C(C)C)(C(=O)NCC1(c2ccccn2)CCCCC1)CC3` (stereo in doubt; 22) are within 1.5-fold of each other in IC50: 1010 nM for the first, 700 nM for the second.

Compared with `CC(C)c1cccc(C(C)C)c1NC(=O)NC1(C(=O)NCC(C)(C)c2ccccn2)CCc2[nH]c3ccccc3c2C1` (stereo not given), `COc1cccc2[nH]c3c(c12)CC(NC(=O)Nc1c(C(C)C)cccc1C(C)C)(C(=O)NCC1(c2ccccn2)CCCCC1)CC3` (stereo in doubt; 20) is 17-fold lower in IC50: 4150 nM for the first, 250 nM for the second. The second is the more potent here.

Going from `CC(C)c1cccc(C(C)C)c1NC(=O)N[C@@](C)(Cc1c[nH]c2ccccc12)C(=O)NCC1(c2ccccn2)CCCCC1` to `Cc1ccc2[nH]c3c(c2c1)C(C)C(NC(=O)Nc1c(C(C)C)cccc1C(C)C)(C(=O)NCC1(c2ccccn2)CCCCC1)CC3` (stereo in doubt; 23), the IC50 rises from 350 nM to 790 nM (2.3-fold).

From ChEMBL document CHEMBL1146776, “Identification and optimization of novel partial agonists of neuromedin B receptor using parallel synthesis” (Bioorg Med Chem Lett, 2004)
